Laboratory results published in ChEMBL document CHEMBL4406821, “Novel dual inhibitors targeting CDK4 and VEGFR2 synergistically suppressed cancer progression and angiogenesis” (Eur J Med Chem, 2019).
Active and inactive are the calls of the source. No cut-off for these calls is given here.

Tests used:
[1] = Toxicity in BALB/c mouse assessed as effect on blood parameter by measuring RBC content at 40 mg/kg, po administered once two days for 4 times by hematology analyzer; conditions: in vivo
[2] = biological target: Serine/threonine-protein kinase ULK1 (Homo sapiens) (UniProt O75385); assay: Inhibition of recombinant human ULK1 (1 to 314 residues) at 1 uM using casein as substrate incubated for 40 mins in presence of [gamma-33P]-ATP by scintillation counting method relative to control
Method in brief: (§1)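 Tested at a single 1 uM in an outsourced commercial kinase-profiling panel, read as percent inhibition. Each value is the mean of two independent experiments.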

[3] = biological target: Serine/threonine-protein kinase VRK1 (Homo sapiens) (UniProt Q99986); assay: Inhibition of recombinant human VRK1 at 1 uM incubated for 40 mins in presence of [gamma-33P]-ATP by scintillation counting method relative to control
[4] = biological target: Casein kinase I isoform gamma-2 (Homo sapiens) (UniProt P78368); assay: Inhibition of recombinant human CK1gamma2 (18 to end residues) at 1 uM using KRRRALS(p)VAS as substrate incubated for 40 mins in presence of [gamma-33P]-ATP by scintillation counting method relative to control
Method in brief: (§2)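 Kinase panel profiling at 1 μM performed by Eurofins KinaseProfiler; percent inhibition reported as mean of two independent experiments.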

[5] = biological target: Epidermal growth factor receptor (Homo sapiens) (UniProt P00533); assay: Inhibition of recombinant human EGFR (696 to end residues) at 1 uM using poly(Glu, Tyr) 4:1 as substrate incubated for 40 mins in presence of [gamma-33P]-ATP by scintillation counting method relative to control
Method in brief: as §2

[6] = biological target: Serine/threonine-protein kinase Nek7 (Homo sapiens) (UniProt Q8TDX7); assay: Inhibition of recombinant human NEK7 (2 to end residues) at 1 uM using FLAKSFGSPNRAYKK as substrate incubated for 40 mins in presence of [gamma-33P]-ATP by scintillation counting method relative to control
[7] = biological target: Ephrin type-B receptor 1 (Homo sapiens) (UniProt P54762); assay: Inhibition of recombinant human EPhB1 (564 to end residues) at 1 uM using KVEKIGEGTYGVVYK as substrate incubated for 40 mins in presence of [gamma-33P]-ATP by scintillation counting method relative to control
[8] = tested on: Mast/stem cell growth factor receptor Kit (Homo sapiens), P10721 [D816H]; assay: Inhibition of recombinant human cKIT D816H mutant (544 to end residues) at 1 uM using GGMEDIYFEFMGG as substrate incubated for 40 mins in presence of [gamma-33P]-ATP by scintillation counting method relative to control
Method in brief: as §1

[9] = biological target: G protein-coupled receptor kinase 3 (Homo sapiens) (UniProt P35626); assay: Inhibition of recombinant human full length GRK3 at 1 uM using casein as substrate incubated for 40 mins in presence of [gamma-33P]-ATP by scintillation counting method relative to control
[10] = biological target: PI3-kinase p110-delta/p85-alpha (Homo sapiens) (UniProt P27986+O00329); assay: Inhibition of recombinant human full length PI3K p110delta/p85alpha at 1 uM using phosphatidylinositol-4, 5-bisphosphate as substrate incubated for 40 mins in presence of [gamma-33P]-ATP by scintillation counting method relative to control; type: protein-complex assay
[11] = biological target: Dual specificity mitogen-activated protein kinase kinase 3 (Homo sapiens) (UniProt P46734); assay: Inhibition of recombinant human MKK3 at 1 uM incubated for 40 mins in presence of [gamma-33P]-ATP by scintillation counting method relative to control
[12] = tested on: Proto-oncogene tyrosine-protein kinase receptor Ret (Homo sapiens), P07949 [V804M]; assay: Inhibition of recombinant human RET V804M mutant (658 to end residues) at 1 uM using KKKVSRSGLYRSPSMPENLNRPR as substrate incubated for 40 mins in presence of [gamma-33P]-ATP by scintillation counting method relative to control
[13] = AUMC (0 to t) in Sprague-Dawley rat at 10 mg/kg at 10 mg/kg, po by HPLC-MS analysis; type: ADME, organism-based; conditions: in vivo
Method in brief: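 Rats fitted with jugular vein catheters for serial blood sampling. Compound dissolved in saline with 5% (v/v) DMSO and given as a single 10 mg/kg dose iv or po after an overnight fast, n = 5 per group. Plasma isolated at once and measured by HPLC with tandem MS detection. Parameters derived by noncompartmental fitting.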

[14] = biological target: Glycogen synthase kinase-3 alpha (Homo sapiens) (UniProt P49840); assay: Inhibition of recombinant human GSK3alpha (2 to end residues) at 1 uM using YRRAAVPPSPSLSRHSSPHQS(p) EDEEE as substrate incubated for 40 mins in presence of [gamma-33P]-ATP by scintillation counting method relative to control
Method in brief: as §1

HeLa = assay: Antiproliferative activity against human HeLa cells assessed as reduction in cell viability at 40 to 80 nM incubated for 48 hrs by EdU staining based laser scanning confocal microscopy; type: functional
Method in brief: (§3)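 Cells, 5×10^4, were seeded in 24-well plates and treated for 48 h. They were then labeled using an EdU Apollo 488 imaging kit with Hoechst 33342 nuclear stain and imaged by laser scanning confocal microscopy. Percent EdU-positive cells = EdU-positive/Hoechst-stained × 100%.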

[15] = tested on: Serine/threonine-protein kinase Chk2 (Homo sapiens), O96017 [R145W]; assay: Inhibition of recombinant human CHK2 R145W mutant (5 to end residues) at 1 uM using KKKVSRSGLYRSP as substrate incubated for 40 mins in presence of [gamma-33P]-ATP by scintillation counting method relative to control
Method in brief: as §2

[16] = biological target: Bone morphogenetic protein receptor type-1B (Homo sapiens) (UniProt O00238); assay: Inhibition of recombinant human ALK6 (148 to end residues) at 1 uM using casein as substrate incubated for 40 mins in presence of [gamma-33P]-ATP by scintillation counting method relative to control
Method in brief: as §2

[17] = biological target: Serine/threonine-protein kinase D1 (Homo sapiens) (UniProt Q15139); assay: Inhibition of recombinant human full length PKCmu at 1 uM using KKLNRTLSVA as substrate incubated for 40 mins in presence of [gamma-33P]-ATP by scintillation counting method relative to control
CDK4/Cyclin D3 = CDK4/Cyclin D3 (Homo sapiens, UniProt P11802); assay: Inhibition of recombinant full length human CDK4/Cyclin D3 using Rb-fragmen as substrate incubated for 40 mins by [gamma-33P]-ATP based radiometric assay; type: protein-complex assay
SiHa [18] = assay: Antiproliferative activity against human SiHa cells assessed as reduction in cell viability at 80 nM incubated for 48 hrs by EdU staining based laser scanning confocal microscopy; type: functional
Method in brief: as §3

SiHa [19] = assay: Induction of apoptosis in human SiHa cells at 40 nM incubated for 48 hrs by annexin V FITC and propidium iodide staining based flow cytometry; type: functional, cell-based
Method in brief: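 Annexin V-FITC/PI double staining with flow-cytometric readout. MDA-MB-231, T-47D, SiHa and HeLa cells were treated with graded concentrations for 48 h. MDA-MB-231 and T-47D were grown in DMEM and SiHa in 1640 medium, each with 10% FBS and 1% penicillin/streptomycin at 37°C under 5% CO2. Early- and late-stage apoptotic fractions were scored.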

Serine/threonine-protein kinase VRK1 (Homo sapiens), sequence (Q99986 whole entry, canonical isoform): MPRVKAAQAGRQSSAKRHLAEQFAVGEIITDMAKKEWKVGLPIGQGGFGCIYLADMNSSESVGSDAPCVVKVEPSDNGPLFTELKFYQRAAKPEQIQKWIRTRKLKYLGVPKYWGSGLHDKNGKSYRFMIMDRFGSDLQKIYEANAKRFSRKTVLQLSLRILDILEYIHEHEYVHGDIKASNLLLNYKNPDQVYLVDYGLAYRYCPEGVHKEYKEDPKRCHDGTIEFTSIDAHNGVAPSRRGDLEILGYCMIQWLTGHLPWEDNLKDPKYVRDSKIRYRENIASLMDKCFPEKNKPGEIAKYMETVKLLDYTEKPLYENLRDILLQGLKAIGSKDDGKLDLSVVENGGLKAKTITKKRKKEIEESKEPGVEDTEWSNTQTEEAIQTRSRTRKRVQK
CDK4/Cyclin D3, sequence (P11802 whole entry): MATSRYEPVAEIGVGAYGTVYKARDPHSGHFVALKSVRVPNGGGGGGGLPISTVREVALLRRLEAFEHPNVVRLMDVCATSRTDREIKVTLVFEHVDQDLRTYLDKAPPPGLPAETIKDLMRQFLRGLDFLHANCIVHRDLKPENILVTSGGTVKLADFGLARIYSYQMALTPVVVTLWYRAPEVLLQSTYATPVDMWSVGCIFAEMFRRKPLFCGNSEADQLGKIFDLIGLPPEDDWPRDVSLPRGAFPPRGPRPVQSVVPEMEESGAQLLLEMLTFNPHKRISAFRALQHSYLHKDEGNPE
CDK4/Cyclin D3, sequence (P30281 whole entry, further chain): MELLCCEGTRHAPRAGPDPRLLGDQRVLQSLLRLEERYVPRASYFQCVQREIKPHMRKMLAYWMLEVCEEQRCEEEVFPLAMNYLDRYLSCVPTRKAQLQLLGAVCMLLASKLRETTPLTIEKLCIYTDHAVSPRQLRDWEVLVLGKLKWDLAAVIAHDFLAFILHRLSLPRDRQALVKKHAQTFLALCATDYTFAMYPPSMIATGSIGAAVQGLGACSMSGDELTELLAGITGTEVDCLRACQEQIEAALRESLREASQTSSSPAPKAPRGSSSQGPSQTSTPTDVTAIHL
Bone morphogenetic protein receptor type-1B (Homo sapiens), sequence (O00238 whole entry): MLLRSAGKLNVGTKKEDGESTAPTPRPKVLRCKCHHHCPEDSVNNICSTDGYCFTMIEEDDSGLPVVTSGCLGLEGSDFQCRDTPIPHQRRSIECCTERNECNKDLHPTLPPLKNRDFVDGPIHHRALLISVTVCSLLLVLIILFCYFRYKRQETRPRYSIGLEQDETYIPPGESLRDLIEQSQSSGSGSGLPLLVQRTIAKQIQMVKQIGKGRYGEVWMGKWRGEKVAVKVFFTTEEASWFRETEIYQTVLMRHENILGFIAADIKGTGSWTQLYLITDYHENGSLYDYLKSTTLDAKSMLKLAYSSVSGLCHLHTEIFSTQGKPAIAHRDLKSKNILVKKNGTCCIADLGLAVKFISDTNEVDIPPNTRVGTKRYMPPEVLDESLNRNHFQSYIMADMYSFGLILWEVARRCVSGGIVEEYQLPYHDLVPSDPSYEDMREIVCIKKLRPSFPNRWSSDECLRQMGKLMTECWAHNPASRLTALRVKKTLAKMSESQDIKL
G protein-coupled receptor kinase 3 (Homo sapiens), sequence (P35626 whole entry): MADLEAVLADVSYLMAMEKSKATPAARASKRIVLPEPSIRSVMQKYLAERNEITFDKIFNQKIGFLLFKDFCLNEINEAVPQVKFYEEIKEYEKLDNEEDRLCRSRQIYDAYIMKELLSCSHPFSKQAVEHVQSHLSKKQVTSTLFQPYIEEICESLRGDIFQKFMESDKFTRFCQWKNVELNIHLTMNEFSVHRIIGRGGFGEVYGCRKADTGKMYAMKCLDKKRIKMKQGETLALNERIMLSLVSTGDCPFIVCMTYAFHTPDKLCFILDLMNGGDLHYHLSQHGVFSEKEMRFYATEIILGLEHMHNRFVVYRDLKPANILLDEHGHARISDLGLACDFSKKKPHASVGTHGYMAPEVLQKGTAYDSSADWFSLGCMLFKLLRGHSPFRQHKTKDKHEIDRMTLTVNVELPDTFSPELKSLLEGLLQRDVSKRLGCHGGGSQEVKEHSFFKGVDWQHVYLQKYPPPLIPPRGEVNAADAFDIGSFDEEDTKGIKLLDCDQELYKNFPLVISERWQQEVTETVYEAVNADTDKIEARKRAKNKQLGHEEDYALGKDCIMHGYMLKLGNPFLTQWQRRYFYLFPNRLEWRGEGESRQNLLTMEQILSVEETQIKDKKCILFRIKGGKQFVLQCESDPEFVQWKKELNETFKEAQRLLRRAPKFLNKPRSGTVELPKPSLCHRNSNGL
Dual specificity mitogen-activated protein kinase kinase 3 (Homo sapiens), sequence (P46734 whole entry): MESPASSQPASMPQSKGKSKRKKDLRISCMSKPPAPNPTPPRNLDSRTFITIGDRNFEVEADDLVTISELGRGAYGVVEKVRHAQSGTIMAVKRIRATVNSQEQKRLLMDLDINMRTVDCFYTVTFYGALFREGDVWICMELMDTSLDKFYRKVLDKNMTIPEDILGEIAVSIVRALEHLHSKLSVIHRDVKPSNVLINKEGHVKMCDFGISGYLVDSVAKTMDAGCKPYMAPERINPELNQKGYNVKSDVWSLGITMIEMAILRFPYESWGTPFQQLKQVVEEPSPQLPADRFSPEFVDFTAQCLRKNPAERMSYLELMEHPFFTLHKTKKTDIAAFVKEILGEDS
Serine/threonine-protein kinase Chk2 (Homo sapiens), O96017 [R145W], sequence (O96017 whole entry R145W): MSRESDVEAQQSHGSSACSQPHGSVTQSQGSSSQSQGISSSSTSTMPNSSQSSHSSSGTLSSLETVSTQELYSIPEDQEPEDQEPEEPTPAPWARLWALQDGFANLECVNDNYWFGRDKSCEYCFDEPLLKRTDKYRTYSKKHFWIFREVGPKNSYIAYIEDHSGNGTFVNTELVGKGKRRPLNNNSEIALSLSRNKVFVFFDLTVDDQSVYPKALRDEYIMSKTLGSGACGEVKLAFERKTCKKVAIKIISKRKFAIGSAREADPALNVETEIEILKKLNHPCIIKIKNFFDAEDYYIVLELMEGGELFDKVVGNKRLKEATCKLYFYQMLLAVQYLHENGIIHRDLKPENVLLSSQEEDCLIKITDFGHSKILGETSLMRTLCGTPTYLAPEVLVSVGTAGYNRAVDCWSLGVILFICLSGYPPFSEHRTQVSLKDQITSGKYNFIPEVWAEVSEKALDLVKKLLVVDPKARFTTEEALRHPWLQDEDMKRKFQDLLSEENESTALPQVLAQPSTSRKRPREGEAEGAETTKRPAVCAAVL
Serine/threonine-protein kinase D1 (Homo sapiens), sequence (Q15139 whole entry): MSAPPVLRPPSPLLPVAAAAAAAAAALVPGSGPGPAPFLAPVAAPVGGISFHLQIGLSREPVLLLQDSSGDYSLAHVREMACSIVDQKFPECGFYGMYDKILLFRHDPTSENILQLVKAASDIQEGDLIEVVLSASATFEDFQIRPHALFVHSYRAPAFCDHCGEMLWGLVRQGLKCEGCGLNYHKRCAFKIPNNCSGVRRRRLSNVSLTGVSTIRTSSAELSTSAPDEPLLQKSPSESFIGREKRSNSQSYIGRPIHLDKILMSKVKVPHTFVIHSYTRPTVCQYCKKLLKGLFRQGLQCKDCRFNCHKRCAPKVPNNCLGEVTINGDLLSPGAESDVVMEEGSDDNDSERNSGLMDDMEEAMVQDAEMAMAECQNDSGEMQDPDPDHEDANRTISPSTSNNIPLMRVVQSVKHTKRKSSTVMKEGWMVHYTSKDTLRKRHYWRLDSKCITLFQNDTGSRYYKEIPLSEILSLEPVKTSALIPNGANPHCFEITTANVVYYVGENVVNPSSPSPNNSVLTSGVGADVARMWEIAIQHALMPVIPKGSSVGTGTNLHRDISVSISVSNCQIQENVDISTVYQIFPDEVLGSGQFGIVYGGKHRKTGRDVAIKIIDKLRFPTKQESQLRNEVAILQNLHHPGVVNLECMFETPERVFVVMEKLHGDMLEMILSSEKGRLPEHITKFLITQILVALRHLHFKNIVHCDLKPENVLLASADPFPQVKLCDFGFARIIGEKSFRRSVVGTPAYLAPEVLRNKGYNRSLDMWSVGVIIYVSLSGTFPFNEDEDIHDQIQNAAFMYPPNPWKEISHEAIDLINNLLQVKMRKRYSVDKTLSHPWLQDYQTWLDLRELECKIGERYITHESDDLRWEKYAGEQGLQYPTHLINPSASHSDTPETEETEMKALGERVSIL
Ephrin type-B receptor 1 (Homo sapiens), sequence (P54762 whole entry): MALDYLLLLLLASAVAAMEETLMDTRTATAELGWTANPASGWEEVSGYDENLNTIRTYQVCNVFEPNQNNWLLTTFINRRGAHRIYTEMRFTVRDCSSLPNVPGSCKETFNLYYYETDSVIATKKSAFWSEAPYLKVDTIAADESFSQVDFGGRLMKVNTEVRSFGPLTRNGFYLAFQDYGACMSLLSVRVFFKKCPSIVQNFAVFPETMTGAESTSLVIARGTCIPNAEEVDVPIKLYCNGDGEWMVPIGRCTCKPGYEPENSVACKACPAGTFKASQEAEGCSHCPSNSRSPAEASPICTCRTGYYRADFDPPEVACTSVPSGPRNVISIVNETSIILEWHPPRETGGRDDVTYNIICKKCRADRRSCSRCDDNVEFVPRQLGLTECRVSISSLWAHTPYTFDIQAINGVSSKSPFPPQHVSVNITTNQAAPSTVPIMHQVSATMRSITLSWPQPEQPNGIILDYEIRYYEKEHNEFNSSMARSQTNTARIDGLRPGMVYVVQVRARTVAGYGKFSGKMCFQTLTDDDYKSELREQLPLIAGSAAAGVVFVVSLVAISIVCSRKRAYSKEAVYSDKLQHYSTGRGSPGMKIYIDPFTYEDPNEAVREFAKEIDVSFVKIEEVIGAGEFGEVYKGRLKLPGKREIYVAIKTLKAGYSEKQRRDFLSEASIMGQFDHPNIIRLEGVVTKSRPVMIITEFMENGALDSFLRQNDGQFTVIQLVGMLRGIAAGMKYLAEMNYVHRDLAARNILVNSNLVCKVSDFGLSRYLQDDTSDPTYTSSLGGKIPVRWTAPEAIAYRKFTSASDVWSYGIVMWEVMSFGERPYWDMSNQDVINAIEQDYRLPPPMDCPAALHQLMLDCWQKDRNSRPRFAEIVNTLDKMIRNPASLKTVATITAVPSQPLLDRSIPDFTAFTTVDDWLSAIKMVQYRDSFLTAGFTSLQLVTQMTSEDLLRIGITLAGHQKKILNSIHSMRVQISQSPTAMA

Structure (SMILES): Cc1ccc(NC(=O)C2(C(=O)Nc3ccc(Nc4ncc(F)c(-c5cc(F)c6nc(C)n(C(C)C)c6c5)n4)cc3)CC2)cc1
- Activity [1]: Non-Toxic
- inhibition [2]: 0%
- inhibition [3]: 9%
- inhibition [4]: 49%
- inhibition [5]: 28%
- inhibition [6]: 3%
- inhibition [7]: 66%
- inhibition [8]: 76%
- inhibition [9]: 10%
- inhibition [10]: 12%
- inhibition [11]: 8%
- inhibition [12]: 27%
- AUMCt [13]: 21 mg/L.hr
- inhibition [14]: 0%
- inhibition (HeLa): Active
- inhibition [15]: 28%
- inhibition [16]: 12%
- inhibition [17]: 14%
- IC50 (CDK4/Cyclin D3): 46 nM

Structure (SMILES): COc1cc2nccc(Oc3ccc(NC(=O)C4(C(=O)Nc5ccc(F)cc5)CC4)cc3)c2cc1OC [CABOZANTINIB]
- inhibition (SiHa [18]): Active
- Activity (SiHa [19]): Active
